We go through 14 compounds from PubChem BioAssay.

Assay [1] is described as follows: reducers of endogenous Her2 protein level, primary screen, SKBR3 breast tumor cells, AlphaScreen, ATP viability (AID 461;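 active means Her2 level under about 52% in both replicate screens, with viability over 70% of control, limit read from the data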;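 on Her2 level: lower value means less Her2 protein in the cells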;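 on viability: percent of carrier control wells set as 100% viability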). To be noted: 18-24 h, measured here: SKBR3 viability, ATP luminescence, at 10 µM.
The target in assay [2] is Receptor tyrosine-protein kinase erbB-2 (Homo sapiens) (UniProt P04626). The assay is described as above. The settings on record: 18-24 h, at 10 µM, stronger effect = lower value.
Assay [3] in a line: SK-BR-3 cell growth inhibitors, pilot screen, 24 h, human (AID 572).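 Further: compound exposure lasted between 18 and 24 h rather than exactly 24 h; 100% = carrier-treated control wells.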 The settings on record: SK-BR-3 viability, CellTiter-Glo luminescence, at 10 µM, stronger effect = lower value.
Assay [4] can be described thus: HUVEC growth inhibition – cell-based, human, primary screen (AID 575;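 active means viability at or below 30% in both replicate assays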;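 further: 100% = median of untreated cell wells with 0.1% DMSO on each plate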). The settings on record: HUVEC proliferation, CellTiter-Glo luminescence, 72 h; at 10 µM; stronger effect = lower value. The essentials: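 Material: primary human umbilical vein endothelial cells / Schedule: 72 h exposure, 37 °C, 5% CO2, 30 min RT equilibration / Signal: ATP-based CellTiter-Glo luminescent read / Read-out basis: percent of median DMSO-control luminescence / Control set: 32 DMSO-only cell-control wells (high), 32 MePR drug-control wells (low) per plate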

Assay [5] can be described thus: growth inhibitors of H69AR lung tumor, primary screen, human, duplicate replicates (AID 580;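 active means viability at or under a set limit in both replicates, limit being median viability minus 3 SD, cut at about 48% in these data, passing the limit was not always enough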;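 further: 100% = mean luminescence of untreated wells and 0% = no signal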). The settings on record: H69AR lung tumor cells viability, ATP luminescence, 72 h; at 10 µM; stronger effect = lower value.
Assay [6] can be described thus: reversal of MRP1-mediated doxorubicin resistance, pilot screen, H69AR cells, doxorubicin co-treatment (AID 601;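 active means viability loss from added drug above about 55%, and viability with drug at most 40%, in both replicates, limit read from the data, passing the limit was not always enough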). The settings on record: CellTiter-Glo, 72 h, at 10 µM; for differential viability (reversal): stronger effect = higher value.
A short description of assay [7]: 384-well plate pilot, post-Golgi transport modulator project, inhibition of yeast transport mutant growth (AID 636; in the data active means inhibition above about 31%). The settings on record: absorbance 615 nm, about 18 h, stronger effect = higher value.
Assay [8] is described as follows: growth suppression of yeast trafficking mutant, preliminary HTS, modulators of trafficking downstream of Golgi apparatus project, 1536-format plate, OD 615 nm (AID 637; in the data active means inhibition above about 30%). The settings on record: yeast transport mutant growth, absorbance 615 nm, 18 h; stronger effect = higher value.
Where [9] appears, read: H69AR cells + 2 uM doxorubicin, measured here: viability with 2 uM doxorubicin, stronger effect = lower value.
Where [10] appears, read: H69AR cells, compound alone cytotoxicity.

Structures are written as SMILES. Calls of active or inactive are those of the source.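 How the source made its calls, unless noted: active means viability at or below 10% of carrier control in both of two separate runs; inconclusive means viability at or below 10% in only one of the two runs; inactive means the rest.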

Receptor tyrosine-protein kinase erbB-2 (Homo sapiens), sequence (P04626 whole entry, looked up): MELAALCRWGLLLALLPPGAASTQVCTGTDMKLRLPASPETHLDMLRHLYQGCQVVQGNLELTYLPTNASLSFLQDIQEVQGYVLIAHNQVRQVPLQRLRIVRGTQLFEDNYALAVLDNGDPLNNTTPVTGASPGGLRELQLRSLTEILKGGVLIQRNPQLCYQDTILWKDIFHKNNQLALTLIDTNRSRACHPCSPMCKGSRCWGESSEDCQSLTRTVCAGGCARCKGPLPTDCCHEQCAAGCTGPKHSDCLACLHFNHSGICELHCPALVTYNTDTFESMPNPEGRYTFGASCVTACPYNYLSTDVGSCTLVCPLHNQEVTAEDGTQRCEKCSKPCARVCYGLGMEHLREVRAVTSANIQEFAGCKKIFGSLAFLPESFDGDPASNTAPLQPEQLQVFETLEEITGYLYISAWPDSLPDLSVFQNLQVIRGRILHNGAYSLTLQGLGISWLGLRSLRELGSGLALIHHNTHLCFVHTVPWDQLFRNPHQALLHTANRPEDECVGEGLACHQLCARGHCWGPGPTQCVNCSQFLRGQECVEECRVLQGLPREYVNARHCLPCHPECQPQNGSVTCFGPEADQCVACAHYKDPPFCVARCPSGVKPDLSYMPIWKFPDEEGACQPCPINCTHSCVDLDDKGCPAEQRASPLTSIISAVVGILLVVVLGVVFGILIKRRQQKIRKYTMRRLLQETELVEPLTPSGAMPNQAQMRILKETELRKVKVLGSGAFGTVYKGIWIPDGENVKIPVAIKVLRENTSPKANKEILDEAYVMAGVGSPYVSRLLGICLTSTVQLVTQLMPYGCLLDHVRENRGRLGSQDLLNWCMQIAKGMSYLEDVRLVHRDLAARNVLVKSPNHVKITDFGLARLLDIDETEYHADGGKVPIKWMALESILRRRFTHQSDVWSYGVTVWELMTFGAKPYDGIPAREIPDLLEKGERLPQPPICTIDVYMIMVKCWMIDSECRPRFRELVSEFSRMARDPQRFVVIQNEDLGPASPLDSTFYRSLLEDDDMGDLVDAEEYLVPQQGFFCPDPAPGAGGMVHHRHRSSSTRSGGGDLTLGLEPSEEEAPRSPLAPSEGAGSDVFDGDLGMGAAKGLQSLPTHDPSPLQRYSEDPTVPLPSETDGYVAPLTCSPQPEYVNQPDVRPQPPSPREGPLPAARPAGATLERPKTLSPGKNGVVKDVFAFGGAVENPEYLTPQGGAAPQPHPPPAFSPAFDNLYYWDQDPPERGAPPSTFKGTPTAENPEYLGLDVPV

In the case of `COC(=O)c1cc2oc(C)cc2n1CC(=O)N(C)c1ccccc1`, the viability in assay [1] was 93%; in assay [3], 93% (inactive); in assay [4], 83.2% (inactive); in assay [5] it was 95.4% (inactive); in assay [6] (setting [9]), 88%; in assay [6] (setting [10]), 95.4%. In assay [2], the Her2 level is 92.5% (inactive). Further, the differential viability (reversal) in assay [6] (H69AR cells + 2 uM doxorubicin) was 7.45% (inactive). Moreover, the inhibition was -1.92% (inactive) in assay [7] and -2.17% (inactive) in assay [8].

`Cc1ccccc1-n1c(=O)cc(N2CCN(C(=O)c3ccco3)CC2)[nH]c1=O`: the viability was 86% in assay [1]; 86% (inactive) in assay [3]; 100% (inactive) in assay [4]; 98.3% (inactive) in assay [5]; 88.5% in assay [6] (setting [9]); 98.3% in assay [6] (setting [10]). Also, the Her2 level in assay [2] was 100% (inactive). For the same compound, in assay [6] (H69AR cells + 2 uM doxorubicin), the differential viability (reversal) is 9.79% (inactive). Moreover, the inhibition was 0.77% (inactive) in assay [7] and 0.17% (inactive) in assay [8].

As to `C1CCc2nnc(-c3nnc4n3CCCCC4)n2CC1`, the viability in assay [1] was 86.5%; in assay [3], 86.5% (inactive); in assay [4] it was 104% (inactive); in assay [5] it was 93% (inactive); in assay [6] (setting [9]), 86.4%; in assay [6] (setting [10]), 93%. For the same compound, the Her2 level in assay [2] was 99.5% (inactive). Besides, the differential viability (reversal) in assay [6] (H69AR cells + 2 uM doxorubicin) is 6.52% (inactive). Further, the inhibition in assay [7] was -1.28% (inactive); in assay [8], 1.67% (inactive).

`Cc1ccc(NC(=O)CCC(=O)OCC(F)(F)C(F)F)cc1`: the viability is 98% in assay [1]; 98% (inactive) in assay [3]; 117% (inactive) in assay [4]; 103% (inactive) in assay [5]; 104% in assay [6] (setting [9]); 103% in assay [6] (setting [10]). The Her2 level in assay [2] was 106% (inactive). Moreover, in assay [6] (H69AR cells + 2 uM doxorubicin), the differential viability (reversal) was -1.04% (inactive). Moreover, the inhibition in assay [7] was -0.65% (inactive); in assay [8], -7.67% (inactive).

With `Cc1csc(SCc2nc3sc4c(c3c(=O)[nH]2)CCC4)n1`, the viability in assay [1] was 116%; in assay [3], 116% (inactive); in assay [4], 103% (inactive); in assay [5], 87.8% (inactive); in assay [6] (setting [9]) it was 86%; in assay [6] (setting [10]) it was 87.8%. In addition, the Her2 level in assay [2] is 122% (inactive). For the same compound, in assay [6] (H69AR cells + 2 uM doxorubicin), the differential viability (reversal) is 1.88% (inactive). The inhibition in assay [7] was -6.16% (inactive); in assay [8], 0% (inactive).

Regarding `CCc1nnc(NC(=O)C2CC(=O)N(Cc3ccco3)C2)s1` (stereo not given), the viability in assay [1] is 107%; in assay [3], 107% (inactive); in assay [4] it was 111% (inactive); in assay [5], 98.4% (inactive); in assay [6] (setting [9]), 94.4%; in assay [6] (setting [10]) it was 98.4%. Moreover, the Her2 level in assay [2] was 95% (inactive). For the same compound, in assay [6] (H69AR cells + 2 uM doxorubicin), the differential viability (reversal) was 4% (inactive). Moreover, the inhibition in assay [7] was -2.93% (inactive); in assay [8] it was 2.1% (inactive).

In the case of `COc1ccc(-c2cc(O)cc(O)c2)cc1`, the viability was 108% in assay [1]; 108% (inactive) in assay [3]; 71.7% (inactive) in assay [4]; 87.6% (inactive) in assay [5]; 79.9% in assay [6] (setting [9]); 87.6% in assay [6] (setting [10]). The Her2 level in assay [2] was 89.5% (inactive). Moreover, the differential viability (reversal) in assay [6] (H69AR cells + 2 uM doxorubicin) is 7.77% (inactive). The inhibition was -8.24% (inactive) in assay [7] and 4.26% (inactive) in assay [8].

In the case of `C=CCc1c(C)nc(SC)nc1Nc1ccc(C(=O)O)cc1`, the viability is 106% in assay [1]; 106% (inactive) in assay [3]; 84.2% (inactive) in assay [4]; 86.9% (inactive) in assay [5]; 85.7% in assay [6] (setting [9]); 86.9% in assay [6] (setting [10]). For the same compound, the Her2 level in assay [2] is 74.5% (inactive). For the same compound, the differential viability (reversal) in assay [6] (H69AR cells + 2 uM doxorubicin) is 1.22% (inactive). The inhibition was -6.89% (inactive) in assay [7] and 3.28% (inactive) in assay [8].

`COc1nc(N2CCOCC2)nc(-n2cccc2)n1`: the viability in assay [1] is 94.5%; in assay [3], 94.5% (inactive); in assay [4], 90.6% (inactive); in assay [5], 87.4% (inactive); in assay [6] (setting [9]), 73.6%; in assay [6] (setting [10]), 87.4%. Further, the Her2 level in assay [2] is 86.5% (inactive). Besides, the differential viability (reversal) in assay [6] (H69AR cells + 2 uM doxorubicin) is 13.8% (inactive). The inhibition is -4.08% (inactive) in assay [7] and -5.09% (inactive) in assay [8].

Regarding `O=c1cnnc(NCc2ccccc2)[nH]1`, the viability in assay [1] was 88.5%; in assay [3], 88.5% (inactive); in assay [4], 106% (inactive); in assay [5] it was 103% (inactive); in assay [6] (setting [9]) it was 91.5%; in assay [6] (setting [10]) it was 103%. Moreover, the Her2 level in assay [2] was 108% (inactive). Moreover, the differential viability (reversal) in assay [6] (H69AR cells + 2 uM doxorubicin) is 11.8% (inactive). In addition, the inhibition in assay [7] was -5.79% (inactive); in assay [8], -5.33% (inactive).

Take `CC(=O)N1CCN(c2ccc(S(=O)(=O)N3CCCCC3)cn2)CC1`: the viability was 97% in assay [1]; 97% (inactive) in assay [3]; 101% (inactive) in assay [4]; 88.6% (inactive) in assay [5]; 84.6% in assay [6] (setting [9]); 88.6% in assay [6] (setting [10]). Moreover, the Her2 level in assay [2] was 89.5% (inactive). Also, the differential viability (reversal) in assay [6] (H69AR cells + 2 uM doxorubicin) was 3.99% (inactive). Further, the values for the inhibition in assay [7] and in assay [8] were -0.39% (inactive) and -0.16% (inactive), respectively.

Consider `CCSc1nnc(-c2cccs2)o1`, for which the viability in assay [1] is 89%; in assay [3] it was 89% (inactive); in assay [4] it was 87.3% (inactive); in assay [5] it was 92.3% (inactive); in assay [6] (setting [9]) it was 96.6%; in assay [6] (setting [10]), 92.3%. For the same compound, the Her2 level in assay [2] is 106% (inactive). In assay [6] (H69AR cells + 2 uM doxorubicin), the differential viability (reversal) was -4.3% (inactive). For the same compound, the results for the inhibition in assay [7] and in assay [8] were -0.13% (inactive) and -2.83% (inactive), respectively.

Turning to `CC1(C)CC(=O)C=C(Nc2ccc(F)cc2)C1`, the viability in assay [1] was 102%; in assay [3] it was 102% (inactive); in assay [4] it was 90.5% (inactive); in assay [5], 96.5% (inactive); in assay [6] (setting [9]), 90.1%; in assay [6] (setting [10]), 96.5%. Moreover, the Her2 level in assay [2] is 95% (inactive). Besides, the differential viability (reversal) in assay [6] (H69AR cells + 2 uM doxorubicin) is 6.35% (inactive). In addition, the inhibition in assay [7] is -0.39% (inactive); in assay [8], -3.64% (inactive).

With `O=C1CS/C(=N\C(=O)N2c3ccccc3Sc3ccccc32)N1`, the viability in assay [1] is 102%; in assay [3] it was 102% (inactive); in assay [4], 94% (inactive); in assay [5] it was 105% (inactive); in assay [6] (setting [9]), 90.2%; in assay [6] (setting [10]) it was 105%. Moreover, in assay [2], the Her2 level was 98.5% (inactive). The differential viability (reversal) in assay [6] (H69AR cells + 2 uM doxorubicin) is 14.4% (inactive). The inhibition in assay [7] is -7.07% (inactive); in assay [8] it was 1.29% (inactive).
